According to ChEMBL document CHEMBL2169766 (J Med Chem, 2012):

Tests used:
[1] = molecular target: T1, 5-hydroxytryptamine receptor 3A (Homo sapiens, UniProt P46098); experiment: Displacement of [3H]granisetron from 5HT3A receptor expressed in HEK293 cells after 24 hrs by scintillation counting in presence of quipazine; format: cell-based
T1 sequence (P46098 whole entry): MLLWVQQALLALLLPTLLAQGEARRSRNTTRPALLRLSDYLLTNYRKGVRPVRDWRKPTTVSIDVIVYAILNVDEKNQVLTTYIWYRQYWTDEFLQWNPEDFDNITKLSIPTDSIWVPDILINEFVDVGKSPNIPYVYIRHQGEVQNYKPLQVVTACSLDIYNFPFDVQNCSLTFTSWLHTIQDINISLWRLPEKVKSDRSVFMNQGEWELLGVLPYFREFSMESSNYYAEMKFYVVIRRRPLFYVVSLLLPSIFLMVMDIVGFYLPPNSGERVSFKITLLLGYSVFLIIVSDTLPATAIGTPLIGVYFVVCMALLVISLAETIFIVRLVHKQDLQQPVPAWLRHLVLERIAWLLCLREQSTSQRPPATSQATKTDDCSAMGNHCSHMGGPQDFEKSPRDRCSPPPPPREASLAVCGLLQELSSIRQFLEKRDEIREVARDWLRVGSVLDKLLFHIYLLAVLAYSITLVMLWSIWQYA
Summary of the method: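 Nonspecific binding defined with 1 mM quipazine. At least 24 h at 4 °C, GF/B filtration (0.3% PEI presoaked), scintillation counting. Hill-equation fit; Ki from IC50 via Cheng-Prusoff. At least three separate transfection plates.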

HEK293 [2] = experiment: Selectivity ratio for recombinant rat 5HT1D receptor expressed in CHO cells to 5HT3A receptor expressed in HEK293 cells; format: cell-based
HEK293 [3] = experiment: Selectivity ratio for recombinant human 5HT6 receptor expressed in CHO cells to 5HT3A receptor expressed in HEK293 cells; format: cell-based
[4] = molecular target: Neuronal acetylcholine receptor subunit alpha-7 (Homo sapiens) (UniProt P36544); experiment: Displacement of [3H]epibatidine from recombinant human nACH alpha7 receptor expressed in HEK-293 cells at 0.1 uM after 120 mins; format: cell-based; conditions: HEK293
[5] = molecular target: 5-hydroxytryptamine receptor 2B (Homo sapiens) (UniProt P41595); experiment: Displacement of [125I] +/- DOI from recombinant human 5HT2B receptor expressed in CHO cells at 0.1 uM after 60 mins; format: cell-based
Summary of the method: (§1)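 Single-point radioligand competition binding at an external contract lab. Reported as percent inhibition of control specific binding: 100 − (measured specific binding / control specific binding) × 100.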

[6] = molecular target: 5-hydroxytryptamine receptor 6 (Homo sapiens) (UniProt P50406); experiment: Displacement of [3H]LSD from recombinant human 5HT6 receptor expressed in CHO cells at 0.1 uM after 120 mins; format: cell-based; summary of the method: as §1
[7] = molecular target: 5-hydroxytryptamine receptor 1B (Rattus norvegicus) (UniProt P28564); experiment: Displacement of [125I] CYP from 5HT1B receptor in rat cerebral cortex at 0.1 uM after 120 mins; format: tissue-based; summary of the method: as §1
HEK293 [8] = experiment: Selectivity ratio for recombinant human 5HT2C receptor expressed in HEK-293 cells to 5HT3A receptor expressed in HEK293 cells; format: cell-based
[9] = molecular target: 5-hydroxytryptamine receptor 1D (Rattus norvegicus) (UniProt P28565); experiment: Displacement of [3H]serotonin from recombinant rat 5HT1D receptor expressed in CHO cells at 0.1 uM after 60 mins; format: cell-based; summary of the method: as §1
[10] = molecular target: 5-hydroxytryptamine receptor 4 (Homo sapiens) (UniProt Q13639); experiment: Displacement of [3H]GR113808 from recombinant human 5HT4E receptor expressed in CHO cells at 0.1 uM after 60 mins; format: cell-based; summary of the method: as §1
[11] = molecular target: T2, 5-hydroxytryptamine receptor 2C (Homo sapiens) (UniProt P28335); experiment: Displacement of [125I] +/- DOI from recombinant human 5HT2C receptor expressed in HEK-293 cells at 0.1 uM after 60 mins; format: cell-based; conditions: HEK293; summary of the method: as §1
T2 sequence (whole entry): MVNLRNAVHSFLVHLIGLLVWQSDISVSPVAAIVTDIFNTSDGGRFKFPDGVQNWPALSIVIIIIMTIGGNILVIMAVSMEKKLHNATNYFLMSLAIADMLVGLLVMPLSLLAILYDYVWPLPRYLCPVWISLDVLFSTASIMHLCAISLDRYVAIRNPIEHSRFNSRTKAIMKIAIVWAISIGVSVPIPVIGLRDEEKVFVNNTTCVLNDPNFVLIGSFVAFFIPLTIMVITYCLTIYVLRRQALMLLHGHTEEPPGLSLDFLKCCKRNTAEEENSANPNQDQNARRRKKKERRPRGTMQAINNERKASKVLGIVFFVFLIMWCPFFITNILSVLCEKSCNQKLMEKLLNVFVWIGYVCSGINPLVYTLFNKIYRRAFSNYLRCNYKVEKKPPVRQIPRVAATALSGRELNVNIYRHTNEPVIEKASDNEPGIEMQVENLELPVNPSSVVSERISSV

HEK293 [12] = experiment: Selectivity ratio for recombinant human nACH alpha4beta2 receptor expressed in SH-SY5Y cells to 5HT3A receptor expressed in HEK293 cells; format: cell-based
HEK293 [13] = experiment: Selectivity ratio for recombinant human GABAA alpha1beta2gamma2 receptor expressed in CHO cells to 5HT3A receptor expressed in HEK293 cells; format: cell-based
[14] = molecular target: 5-hydroxytryptamine receptor 2A (Homo sapiens) (UniProt P28223); experiment: Displacement of [125I] +/- DOI from recombinant human 5HT2A receptor expressed in HEK-293 cells at 0.1 uM after 60 mins; format: cell-based; conditions: HEK293; summary of the method: as §1
[15] = molecular target: GABA-A receptor; alpha-1/beta-2/gamma-2 (Homo sapiens) (UniProt P14867+P47870+P18507); experiment: Displacement of [3H]muscimol from recombinant human GABAA alpha1beta2gamma2 receptor expressed in CHO cells at 0.1 uM after 120 mins; format: cell-based; summary of the method: as §1
HEK293 [16] = experiment: Selectivity ratio for recombinant human 5HT4E receptor expressed in CHO cells to 5HT3A receptor expressed in HEK293 cells; format: cell-based
Rattus norvegicus = organism: Rattus norvegicus; experiment: Displacement of [3H]strychnine from glycine receptor in rat spinal cord at 0.1 uM after 15 mins; summary of the method: as §1
HEK293 [17] = experiment: Selectivity ratio for recombinant human 5HT7 receptor expressed in CHO cells to 5HT3A receptor expressed in HEK293 cells; format: cell-based
HEK293 [18] = experiment: Selectivity ratio for recombinant human 5HT1A receptor expressed in HEK-293 to 5HT3A receptor expressed in HEK293 cells; format: cell-based
[19] = molecular target: T3, 5-hydroxytryptamine receptor 1A (Homo sapiens) (UniProt P08908); experiment: Displacement of [3H]8-OH-DPAT from recombinant human 5HT1A receptor expressed in HEK-293 cells at 0.1 uM after 60 mins; format: cell-based; conditions: HEK293; summary of the method: as §1
T3 sequence (whole entry): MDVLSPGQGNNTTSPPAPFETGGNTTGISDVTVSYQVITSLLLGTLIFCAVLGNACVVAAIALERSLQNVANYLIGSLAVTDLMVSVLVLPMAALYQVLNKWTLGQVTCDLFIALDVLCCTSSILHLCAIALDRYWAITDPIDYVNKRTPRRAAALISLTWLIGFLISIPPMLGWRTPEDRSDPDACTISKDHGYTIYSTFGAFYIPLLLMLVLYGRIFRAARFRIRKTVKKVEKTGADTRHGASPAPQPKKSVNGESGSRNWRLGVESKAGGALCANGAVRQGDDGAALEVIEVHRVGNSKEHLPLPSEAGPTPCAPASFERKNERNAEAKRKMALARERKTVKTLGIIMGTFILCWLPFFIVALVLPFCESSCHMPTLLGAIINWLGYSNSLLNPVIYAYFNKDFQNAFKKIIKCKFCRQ

[20] = molecular target: 5-hydroxytryptamine receptor 7 (Homo sapiens) (UniProt P34969); experiment: Displacement of [3H]LSD from recombinant human 5HT7 receptor expressed in CHO cells at 0.1 uM after 120 mins; format: cell-based; summary of the method: as §1
HEK293 [21] = experiment: Selectivity ratio for recombinant human nACH alpha7 receptor expressed in HEK-293 cells to 5HT3A receptor expressed in HEK293 cells; format: cell-based
HEK293 [22] = experiment: Selectivity ratio for recombinant human 5HT2C receptor expressed in HEK-293 to 5HT3A receptor expressed in HEK293 cells; format: cell-based
HEK293 [23] = experiment: Selectivity ratio for glycine receptor in rat spinal cord to 5HT3A receptor expressed in HEK293 cells; format: cell-based
[24] = molecular target: Neuronal acetylcholine receptor; alpha4/beta2 (Homo sapiens) (UniProt P17787+P43681); experiment: Displacement of [3H]cytisine from recombinant human nACH alpha4beta2 receptor expressed in SH-SY5Y cells at 0.1 uM after 120 mins; format: cell-based; summary of the method: as §1
HEK293 [25] = experiment: Selectivity ratio for 5HT1B receptor in rat cerebral cortex to 5HT3A receptor expressed in HEK293 cells; format: cell-based
HEK293 [26] = experiment: Selectivity ratio for recombinant human 5HT2A receptor expressed in HEK-293 cells to 5HT3A receptor expressed in HEK293 cells; format: cell-based

Sequence of 5-hydroxytryptamine receptor 4 (Homo sapiens) (Q13639 whole entry): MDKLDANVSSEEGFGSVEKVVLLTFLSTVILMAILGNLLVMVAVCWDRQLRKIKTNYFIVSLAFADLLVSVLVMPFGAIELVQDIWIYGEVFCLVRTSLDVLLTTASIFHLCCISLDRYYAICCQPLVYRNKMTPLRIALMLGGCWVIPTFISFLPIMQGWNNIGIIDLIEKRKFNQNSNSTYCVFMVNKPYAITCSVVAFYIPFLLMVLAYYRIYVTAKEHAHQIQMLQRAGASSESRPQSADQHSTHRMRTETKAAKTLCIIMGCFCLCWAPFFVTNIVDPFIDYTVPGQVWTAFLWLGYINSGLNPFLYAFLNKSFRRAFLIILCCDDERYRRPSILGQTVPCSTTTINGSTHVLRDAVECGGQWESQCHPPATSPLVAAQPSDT
Sequence of 5-hydroxytryptamine receptor 7 (Homo sapiens) (P34969 whole entry): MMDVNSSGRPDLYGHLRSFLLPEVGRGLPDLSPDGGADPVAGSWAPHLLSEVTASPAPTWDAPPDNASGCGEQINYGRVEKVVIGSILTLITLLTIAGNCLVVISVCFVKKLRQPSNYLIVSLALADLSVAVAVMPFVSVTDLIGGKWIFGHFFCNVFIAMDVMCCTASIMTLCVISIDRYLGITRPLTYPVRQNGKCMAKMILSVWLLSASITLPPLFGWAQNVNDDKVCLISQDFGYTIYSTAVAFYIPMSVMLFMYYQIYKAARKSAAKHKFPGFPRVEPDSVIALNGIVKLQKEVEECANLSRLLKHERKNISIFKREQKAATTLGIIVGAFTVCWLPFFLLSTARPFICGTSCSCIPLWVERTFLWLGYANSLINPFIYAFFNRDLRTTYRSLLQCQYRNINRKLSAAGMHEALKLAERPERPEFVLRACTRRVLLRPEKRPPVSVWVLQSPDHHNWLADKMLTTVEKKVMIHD
Sequence of 5-hydroxytryptamine receptor 1B (Rattus norvegicus) (P28564 whole entry): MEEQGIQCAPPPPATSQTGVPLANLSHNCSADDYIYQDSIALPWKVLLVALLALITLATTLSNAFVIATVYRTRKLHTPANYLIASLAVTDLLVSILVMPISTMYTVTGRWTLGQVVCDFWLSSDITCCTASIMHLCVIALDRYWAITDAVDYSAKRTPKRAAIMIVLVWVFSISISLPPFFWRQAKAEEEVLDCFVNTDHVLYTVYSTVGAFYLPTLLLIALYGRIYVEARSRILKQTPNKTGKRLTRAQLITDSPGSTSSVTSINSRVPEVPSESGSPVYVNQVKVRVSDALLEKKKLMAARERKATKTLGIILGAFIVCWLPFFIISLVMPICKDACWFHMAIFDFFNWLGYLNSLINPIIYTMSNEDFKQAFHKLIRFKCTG
Sequence of 5-hydroxytryptamine receptor 2B (Homo sapiens) (P41595 whole entry): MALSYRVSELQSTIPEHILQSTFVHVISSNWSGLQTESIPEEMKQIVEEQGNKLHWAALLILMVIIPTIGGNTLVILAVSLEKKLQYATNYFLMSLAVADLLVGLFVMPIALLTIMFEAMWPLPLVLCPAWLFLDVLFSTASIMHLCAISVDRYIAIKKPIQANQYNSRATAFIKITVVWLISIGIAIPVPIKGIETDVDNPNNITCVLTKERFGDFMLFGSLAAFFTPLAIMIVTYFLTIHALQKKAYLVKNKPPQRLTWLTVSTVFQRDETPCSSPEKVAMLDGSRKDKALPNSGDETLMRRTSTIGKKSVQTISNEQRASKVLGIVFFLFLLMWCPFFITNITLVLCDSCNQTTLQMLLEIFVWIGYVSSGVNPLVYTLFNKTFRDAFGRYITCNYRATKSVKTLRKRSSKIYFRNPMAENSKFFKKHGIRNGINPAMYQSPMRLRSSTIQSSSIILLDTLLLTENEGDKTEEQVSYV
Sequence of 5-hydroxytryptamine receptor 1D (Rattus norvegicus) (P28565 whole entry): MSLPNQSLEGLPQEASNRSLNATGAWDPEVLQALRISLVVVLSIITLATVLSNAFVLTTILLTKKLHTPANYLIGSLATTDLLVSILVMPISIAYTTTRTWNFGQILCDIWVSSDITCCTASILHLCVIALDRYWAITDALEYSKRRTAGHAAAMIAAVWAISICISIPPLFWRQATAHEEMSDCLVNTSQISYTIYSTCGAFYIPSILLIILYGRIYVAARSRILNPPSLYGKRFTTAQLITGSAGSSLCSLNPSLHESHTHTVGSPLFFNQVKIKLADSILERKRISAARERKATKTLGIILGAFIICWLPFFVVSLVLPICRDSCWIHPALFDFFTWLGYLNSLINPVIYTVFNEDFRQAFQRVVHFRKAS
Sequence of Neuronal acetylcholine receptor subunit alpha-7 (Homo sapiens) (P36544 whole entry): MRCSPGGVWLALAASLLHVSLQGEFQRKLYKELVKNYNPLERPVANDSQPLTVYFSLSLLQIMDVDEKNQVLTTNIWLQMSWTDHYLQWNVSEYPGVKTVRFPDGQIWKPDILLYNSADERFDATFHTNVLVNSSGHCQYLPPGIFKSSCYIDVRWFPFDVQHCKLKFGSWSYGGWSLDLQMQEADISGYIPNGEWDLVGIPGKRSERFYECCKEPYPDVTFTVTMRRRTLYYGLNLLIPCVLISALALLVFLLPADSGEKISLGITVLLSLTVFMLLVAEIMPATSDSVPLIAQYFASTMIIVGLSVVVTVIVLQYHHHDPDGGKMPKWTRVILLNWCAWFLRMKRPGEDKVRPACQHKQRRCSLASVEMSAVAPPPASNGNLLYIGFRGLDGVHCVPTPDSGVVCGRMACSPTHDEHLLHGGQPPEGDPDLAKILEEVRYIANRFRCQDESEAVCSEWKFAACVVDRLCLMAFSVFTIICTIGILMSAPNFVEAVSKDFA
Sequence of 5-hydroxytryptamine receptor 6 (Homo sapiens) (P50406 whole entry): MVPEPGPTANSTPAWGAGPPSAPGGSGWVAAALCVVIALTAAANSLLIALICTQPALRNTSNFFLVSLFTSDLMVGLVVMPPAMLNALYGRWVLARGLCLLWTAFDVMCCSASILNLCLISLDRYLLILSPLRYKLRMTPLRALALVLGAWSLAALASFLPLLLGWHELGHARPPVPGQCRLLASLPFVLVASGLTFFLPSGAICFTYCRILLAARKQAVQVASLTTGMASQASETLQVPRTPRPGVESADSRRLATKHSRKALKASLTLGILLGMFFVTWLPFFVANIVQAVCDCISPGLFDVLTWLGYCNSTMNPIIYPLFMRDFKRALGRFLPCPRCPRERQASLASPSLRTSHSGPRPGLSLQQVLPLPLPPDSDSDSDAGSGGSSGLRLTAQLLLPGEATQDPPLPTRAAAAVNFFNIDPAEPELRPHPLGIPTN
Sequence of 5-hydroxytryptamine receptor 2A (Homo sapiens) (P28223 whole entry): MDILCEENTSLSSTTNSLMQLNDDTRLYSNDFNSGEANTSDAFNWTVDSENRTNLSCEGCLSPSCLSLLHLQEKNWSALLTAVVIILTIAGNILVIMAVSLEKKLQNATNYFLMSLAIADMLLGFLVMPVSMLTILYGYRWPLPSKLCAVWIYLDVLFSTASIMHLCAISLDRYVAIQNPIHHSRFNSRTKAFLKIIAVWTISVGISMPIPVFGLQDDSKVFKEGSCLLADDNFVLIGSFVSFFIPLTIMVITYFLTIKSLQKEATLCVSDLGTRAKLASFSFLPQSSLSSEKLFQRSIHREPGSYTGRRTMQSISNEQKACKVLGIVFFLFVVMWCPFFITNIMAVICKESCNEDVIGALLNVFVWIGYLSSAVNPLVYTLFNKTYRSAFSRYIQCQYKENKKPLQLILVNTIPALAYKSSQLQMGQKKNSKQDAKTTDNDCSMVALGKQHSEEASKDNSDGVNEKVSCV

CNc1nc(N2CCCN(C)CC2)nc2ccc(Cl)cc12
Ki [1]: 18.2 nM

CN1CCN(c2ccc3ccccc3n2)CC1
Ki [1]: 0.457 nM

CN1CCN(c2ncc3cc(Cl)ccc3n2)CC1
Ki [1]: 7.41 nM

CN1CCN(c2nc(N(C)C)c3cc(Cl)ccc3n2)CC1
Ki [1]: 6.61 nM

CNc1nc(N2CCN(C)CC2)cc2ccccc12
Ki [1]: 5.89 nM

CNc1nc(N2CC3CCCNC3C2)nc2ccc(Cl)cc12 (stereo not drawn)
Ki [1]: 3550 nM

CN1CCN(c2nc3ccccc3c(=O)[nH]2)CC1
Ki [1]: 46.8 nM

CN1CCN(c2cnc3ccccc3n2)CC1
Ki [1]: 4.68 nM

CN1CCN(c2nc(NCCc3ccccc3)c3cc(Cl)ccc3n2)CC1
Ki [1]: 79.4 nM

CNc1nc(N2CCN(C)CC2)nc2ccccc12
Ki [1]: 2.95 nM

CN1CCN(c2nc(N)c3cc(Cl)ccc3n2)CC1
Ki [1]: 12 nM

CNc1nc(NCCC2CCN(C)C2)nc2ccc(Cl)cc12 (stereo not drawn)
Ki [1]: 11700 nM

CN1CCN(c2cnc3ccccc3c2)CC1
Ki [1]: 407 nM

CN1CCN(c2ccc3c(N)cccc3n2)CC1
Ki [1]: 204 nM

CNc1nc(N2CC[C@H](N)C2)nc2ccc(Cl)cc12
Ki [1]: 2340 nM

CN1CCN(c2cc3ccccc3c(N)n2)CC1
Ki [1]: 219 nM

CC(C)Nc1nc(N2CCN(C)CC2)nc2ccc(Cl)cc12
Ki [1]: 166 nM

CN1CCN(c2nc(NCCO)c3cc(Cl)ccc3n2)CC1
Ki [1]: 14.8 nM

CN1CCN(c2nc(O)c3cc(Cl)ccc3n2)CC1
Ki [1]: 575 nM

CN1CCN(c2nc(NCC3CCCCC3)c3cc(Cl)ccc3n2)CC1
Ki [1]: 16600 nM

CN1CCN(c2nc(N)c3ccccc3n2)CC1
Selectivity ratio (HEK293 [2]): 1000
Selectivity ratio (HEK293 [3]): 1000
inhibition [4]: 31%
inhibition [5]: 43%
inhibition [6]: < 15%
inhibition [7]: < 15%
Selectivity ratio (HEK293 [8]): 1000
inhibition [9]: < 15%
inhibition [10]: < 15%
inhibition [11]: < 15%
Selectivity ratio (HEK293 [12]): 1000
Selectivity ratio (HEK293 [13]): 1000
inhibition [14]: < 15%
inhibition [15]: < 15%
Selectivity ratio (HEK293 [16]): 1000
inhibition (Rattus norvegicus): < 15%
Selectivity ratio (HEK293 [17]): 1000
Selectivity ratio (HEK293 [18]): 1000
inhibition [19]: < 15%
inhibition [20]: < 15%
Selectivity ratio (HEK293 [21]): 1000
Selectivity ratio (HEK293 [22]): 1000
Selectivity ratio (HEK293 [23]): 1000
Ki [1]: 0.0513 nM
inhibition [24]: < 15%
Selectivity ratio (HEK293 [25]): 1000
Selectivity ratio (HEK293 [26]): 1000

CNc1nc(N2CC(N(C)C)C2)nc2ccc(Cl)cc12
Ki [1]: 468 nM

CN1CCN(c2nc(NCc3ccc(N)cc3)c3cc(Cl)ccc3n2)CC1
Ki [1]: 2.69 nM

CN1CCN(c2cc(N)c3ccccc3n2)CC1
Ki [1]: 1.45 nM

CNc1cc(N2CCN(C)CC2)nc2ccccc12
Ki [1]: 13.5 nM

CN1CCN(c2nc(NCc3ccccc3)c3cc(Cl)ccc3n2)CC1
Ki [1]: 13.8 nM

CN1CCN(c2nc(NCc3ccoc3)c3cc(Cl)ccc3n2)CC1
Ki [1]: 2.82 nM

CN1CCN(c2ncc3ccccc3n2)CC1
Ki [1]: 1.35 nM

CN1CCN(c2ccc3ccccc3c2)CC1
Ki [1]: 537 nM

CNc1nc(N2CCN(C)CC2)nc2ccc(Cl)cc12
Ki [1]: 1.12 nM

CN1CCN(c2cc3ccccc3cn2)CC1
Ki [1]: 1.62 nM

CN1CCN(c2ccc3cccc(N)c3n2)CC1
Ki [1]: 331 nM
